The values that follow come from ChEMBL document CHEMBL3351428, “Uralsaponins M-Y, antiviral triterpenoid saponins from the roots of Glycyrrhiza uralensis” (J Nat Prod, 2014).

As a reminder, the IC50 is the point on the concentration scale where inhibition reaches its midpoint. One may read the inhibition as the change of the read-out against control, counted positive when it falls.

Data set [1] is described as follows: Antiviral activity against Influenza A virus A/WSN/33 (H1N1) infected in MDCK cells assessed as inhibition of virus-induced cell death after 36 hrs by CellTiter-Glo luminescent cell viability assay. It is filed as functional, cell-based, Influenza A virus (A/WSN/1933(H1N1)). The gist of the method:
(§1)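 MDCK cells in DMEM/10% FBS with penicillin-streptomycin, seeded 1 × 10^5/well 24 h before infection (37 °C, 5% CO2). Virus was grown in MDCK with 2 μg/mL TPCK-trypsin. Compound premixed with virus 15 min at room temperature, then added after medium removal. Read at 36 h postinfection by microscopy, confirmed by CellTiter-Glo. Inhibition % computed from luminescence relative to DMSO with/without virus. IC50 measured for significant inhibitors.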
(In ATP-based viability assays light output follows the ATP content of the culture.)

Data set [2] can be described thus: Antiviral activity against Influenza A virus A/WSN/33 (H1N1) infected in MDCK cells assessed as inhibition of virus-induced cell death at 100 uM after 36 hrs by CellTiter-Glo luminescent cell viability assay. It counts as functional, Influenza A virus (A/WSN/1933(H1N1)). The gist of the method: as §1
A further data set has as its system MDCK. The data set can be described thus: Cytotoxicity against MDCK cells assessed as reduction in cell viability at 100 uM after 36 hrs by CellTiter-Glo luminescent assay. The following applies: dog. It counts as cell-based, Canis lupus familiaris. The gist of the method:
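Uninfected MDCK cells, grown in DMEM with 10% FBS, 100 U/mL penicillin and 100 μg/mL streptomycin, were incubated with compound for 36 h. Cytopathic effect was scored by microscopy and confirmed by CellTiter-Glo luminescent viability read-out.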

In data set [3] the test system is Human immunodeficiency virus 1. The data set can be described thus: Antiviral activity against VSV-G protein pseudotyped HIV1 infected in 293T cells assessed as inhibition of viral replication after 48 hrs by luciferase reporter assay. It is filed as functional, organism-based. The following applies: Human immunodeficiency virus 1, HEK-293T. The gist of the method: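 Pseudovirus was made by cotransfecting 293T cells with pNL-Luc-E and pHIT/G and harvesting filtered supernatant after 48 h. Capsid level was quantified by p24 ELISA. SupT1 cells were infected at MOI 1 with or without compound (efavirenz as positive control) at […] for 48 h. Luciferase read-out gave inhibition rate. Compounds above 50% at 100 μM were taken to IC50.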

In data set [4] the test system is Human immunodeficiency virus 1. The data set can be described thus: Antiviral activity against VSV-G protein pseudotyped HIV1 infected in 293T cells assessed as inhibition of viral replication at 100 uM after 48 hrs by luciferase reporter assay. It is filed as functional. The following applies: Human immunodeficiency virus 1, HEK-293T. For orientation: In a reporter assay the amount or activity of a reporter protein is the signal.

For the compound `C[C@@H]1O[C@@H](O[C@H]2[C@H](O[C@H]3[C@H](O[C@H]4CC[C@]5(C)[C@H]6C(=O)C=C7[C@@H]8C[C@@](C)(C(=O)O)[C@H](O)C[C@]8(C)CC[C@@]7(C)[C@]6(C)CC[C@H]5C4(C)C)O[C@H](C(=O)O)[C@@H](O)[C@@H]3O)O[C@H](CO)[C@@H](O)[C@@H]2O)[C@H](O)[C@H](O)[C@H]1O`, in data set [1], the IC50 amounted to 42.7 µM. Besides, the inhibition at 100 µM in data set [2] was found to be 47.5%. Besides, the Activity entry in the data set with MDCK is on record as “Non-toxic”.
The corresponding values for `C[C@@H]1O[C@@H](O[C@@H]2CC(C)(C)C[C@H]3C4=CC(=O)[C@@H]5[C@@]6(C)CC[C@H](O[C@@H]7O[C@H](C(=O)O)[C@@H](O)[C@H](O)[C@H]7O[C@@H]7O[C@H](C(=O)O)[C@@H](O)[C@H](O)[C@H]7O)C(C)(C)[C@@H]6CC[C@@]5(C)[C@]4(C)CC[C@@]23C)[C@H](O)[C@H](O)[C@H]1O` are 39.6 µM, 47.5% and “Non-toxic”.
For the compound `CC(=O)O[C@@H]1C[C@](C)(C(=O)O)C[C@H]2C3=CC(=O)[C@@H]4[C@@]5(C)CC[C@H](O[C@H]6O[C@H](C(=O)O)[C@@H](O)[C@H](O)[C@H]6O[C@@H]6O[C@H](C(=O)O)[C@@H](O)[C@H](O)[C@H]6O)C(C)(C)[C@@H]5CC[C@@]4(C)[C@]3(C)CC[C@@]12C`, the IC50 in data set [1] was found to be 49.1 µM; in data set [3], 29.5 µM. Further, the inhibition at 100 µM in data set [2] came out at 47.5%. Besides, the Activity entry with MDCK is “Non-toxic”.
Regarding `CC1(C)[C@@H](O[C@@H]2O[C@H](C(=O)O)[C@@H](O)[C@H](O)[C@H]2O[C@@H]2O[C@H](C(=O)O)[C@@H](O)[C@H](O)[C@H]2O)CC[C@]2(C)[C@H]3C(=O)C=C4[C@@H]5C[C@]6(C)C[C@@H](OC6=O)[C@]5(C)CC[C@@]4(C)[C@]3(C)CC[C@@H]12`, the inhibition at 100 µM in data set [4] was greater than 50%. Besides, in data set [3], the IC50 was 87.1 µM.
Taken in the same sequence, the figures for `CC1(C)[C@@H](O[C@@H]2O[C@H](C(=O)O)[C@@H](O)[C@H](O)[C@H]2O[C@@H]2O[C@H](C(=O)O)[C@@H](O)[C@H](O)[C@H]2O)CC[C@]2(C)[C@H]3CC=C4[C@@H]5C[C@@](C)(C(=O)O)CC[C@]5(C)CC[C@@]4(C)[C@]3(C)CC[C@@H]12` were greater than 50% and 83.2 µM.
`CC1(C)[C@@H](O[C@H]2O[C@H](C(=O)O)[C@@H](O)[C@H](O)[C@H]2O[C@@H]2OC[C@H](O)[C@H](O)[C@H]2O)CC[C@]2(C)[C@H]3C(=O)C=C4[C@@H]5C[C@@](C)(C(=O)O)CC[C@]5(C)CC[C@@]4(C)[C@]3(C)CC[C@@H]12`: the inhibition at 100 µM in data set [4] is greater than 50%. The IC50 in data set [3] turned out to be 85.1 µM.
The corresponding values for `CC(=O)O[C@@H]1C[C@](C)(C=O)C[C@H]2C3=CC(=O)[C@@H]4[C@@]5(C)CC[C@H](O)C(C)(C)[C@@H]5CC[C@@]4(C)[C@]3(C)CC[C@@]12C` are greater than 50% and 69.2 µM.
Taken in the same sequence, the figures for `CC1(C)[C@@H](O[C@@H]2O[C@H](CO)[C@@H](O)[C@H](O)[C@H]2O)CC[C@]2(C)[C@H]3C(=O)C=C4[C@@H]5C[C@@](C)(C(=O)O)CC[C@]5(C)CC[C@@]4(C)[C@]3(C)CC[C@@H]12` were greater than 50% and 41.7 µM.
For `CC1(C)[C@@H](O)CC[C@]2(C)[C@H]3C(=O)C=C4[C@@H]5C[C@@](C)(C(=O)O)CC[C@]5(C)CC[C@@]4(C)[C@]3(C)CC[C@@H]12` [ENOXOLONE], the IC50 in data set [3] worked out at 28.8 µM.
As for `CCOC(=O)C1=C[C@@H](OC(CC)CC)[C@H](NC(C)=O)[C@@H](N)C1` [OSELTAMIVIR PHOSPHATE], the IC50 in data set [1] is 45.6 µM. Further, the inhibition at 100 µM in data set [2] was 78%.
